Measured values gathered from unrelated publications.
PIP4K2C: Phosphatidylinositol 5-phosphate 4-kinase type-2 gamma (PIP4K2C, Homo sapiens, UniProt Q8TBX8)

SMILES	target	read-out	mode	technique	notes	quantity	result
Nc1ncc2c(n1)-c1c([nH]c3ccc(C#CC4CC4)cc13)CCCC2	PIP4K2C	binding		competition with immobilised ligand		Kd	6400 nM
CC(C)C[C@H](NC(=O)[C@H](Cc1ccccc1)NC(=O)[C@H](Cc1ccc(O)cc1)NC(=O)CNC(=O)[C@H](CCCNC(=N)N)NC(=O)[C@H](CO)NC(=O)[C@H](CCC(N)=O)NC(=O)[C@H](CO)NC(=O)[C@H](C)NC(=O)[C@H](Cc1ccccc1)NC(=O)[C@@H]1CCCN1C(=O)[C@H](CO)NC(=O)[C@H](CCC(N)=O)NC(=O)[C@H](Cc1ccccc1)NC(=O)[C@H](CCC(=O)O)NC(=O)[C@H](CCC(=O)O)NC(=O)[C@H](CC(=O)O)NC(=O)[C@@H](NC(=O)[C@H](CCCNC(=N)N)NC(=O)[C@@H](N)Cc1ccccc1)C(C)C)C(=O)N[C@@H](Cc1ccccc1)C(=O)N[C@@H](CCCNC(=N)N)C(=O)N1CCC[C@H]1C(=O)N[C@@H](CCCNC(=N)N)C(=O)N[C@@H](CC(N)=O)C(N)=O	Neuromedin-U receptor 1 (NMUR1, Homo sapiens, UniProt Q9HB89)	inositol phosphate	agonist	TR-FRET		EC50	0.12 nM
CC(=O)CC(c1ccccc1)c1c(O)c2ccccc2oc1=O (stereo not drawn)	Vitamin K epoxide reductase complex subunit 1-like protein 1 (Homo sapiens, UniProt Q8N0U8)	enzyme activity	inhibitor	fluorescence		Ki	95 nM
C[S+](CC[C@H](N)C(=O)O)C[C@H]1O[C@@H](n2cnc3c(N)ncnc32)[C@H](O)[C@@H]1O (stereo partly drawn)	tRNA (guanine-N(1)-)-methyltransferase (trmD, Escherichia coli, UniProt P0A873)	binding		fluorescence		Kd	1400 nM
CC1(C)[C@@H](O)CC[C@]2(C)[C@H]3C(=O)C=C4[C@@H]5C[C@@](C)(C(=O)O)CC[C@]5(C)CC[C@@]4(C)[C@]3(C)CC[C@@H]12	Peroxiredoxin-2 (PRDX2, Homo sapiens, UniProt P32119)	binding		SPR		Kd	30000 nM
COc1ccc2c(Oc3ccc4c(C(=O)Nc5ccccc5N)cccc4c3)ccnc2c1	Mitogen-activated protein kinase 9 (MAPK9, Homo sapiens, UniProt P45984)	enzyme activity	inhibitor			IC50	> 500 nM
CC(=O)Nc1cc(Oc2ccc3c(c2)CCN3C(=O)Nc2ccc(CN3CCN(C)CC3)c(C(F)(F)F)c2)ncn1	Tyrosine-protein kinase JAK2 (JAK2, Homo sapiens, UniProt O60674)	enzyme activity	inhibitor	ELISA		Ki	22000 nM
C[C@@]12CCC(=O)N1c1cc(Nc3ncc(Cl)c(-c4cccc(-c5ccccc5)c4)n3)cnc1OC2	PIP4K2C	binding				Kd	0.45 nM
Cc1cnc(-c2ccc(-c3ccc(NC(=O)Nc4c(F)cc(F)cc4F)cc3F)c3c2C(=O)NC3)[nH]1	Proto-oncogene tyrosine-protein kinase receptor Ret (RET, Homo sapiens, UniProt P07949)	binding		competition with immobilised ligand		Kd	9.4 nM
O=C(/C=C/c1ccc(O)c2c1[C@H](C(=O)O[C@H](Cc1ccc(O)c(O)c1)C(=O)O)[C@@H](c1ccc(O)c(O)c1)O2)O[C@H](Cc1ccc(O)c(O)c1)C(=O)O	Platelet glycoprotein 4 (CD36, Homo sapiens, UniProt P16671)	binding		SPR		Kd	3740 nM
Cc1cc2nc3c(=O)[nH]c(=O)nc-3n(C[C@H](O)[C@H](O)[C@H](O)COP(=O)(O)OP(=O)(O)OC[C@H]3O[C@@H](n4cnc5c(N)ncnc54)[C@H](O)[C@@H]3O)c2cc1C	Alpha-crystallin B chain (CRYAB, Homo sapiens, UniProt P02511)	binding			lysate	Kd	152 nM
CC(C)(C)CC(C)(C)c1ccc(O)cc1	Estrogen receptor beta (ESR2, Homo sapiens, UniProt Q92731)	reporter gene	agonist	luciferase		EC50	197 nM
